Molecules are shown by their SMILES.

The nature of this data set: Toxicity liver stage against HepG2, at 10uM. In kind it is cell-based. More on the design: test concentration 10 uM, cell line HepG2-A16-CD81EGFP. To be noted: human, HepG2-A16-CD81EGFP cells; read-out: INHIBITION
An outline of the steps: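 Uninfected HepG2-A16-CD81EGFP cells, 3 × 10^3 per well, 1536-well, plated on prespotted compound at 10 μM final, parasite-free screening media added to match infected plates; puromycin 10 μM positive, DMSO 0.5% negative; run in parallel with 48 h PbLuc assay at 37 °C, 5% CO2; viability by CellTiter-Glo luminescence, normalized to controls.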
Turning to `CCN1CCN(Cc2coc(-c3cccc(F)c3)n2)CC1`, the cytotoxicity at 10 µM is -7.75%.

As to `CC(C)(C)CN1CCOC[C@H]1c1nc(-c2cccc(F)c2)c[nH]1`, the cytotoxicity at 10 µM is -3.79%. `Cn1nc(-c2ccc(Cl)cc2)c(Br)c1C(=O)O`: the cytotoxicity at 10 µM was -46.8%. `CC(=O)Nc1ccc(OCc2noc(C(=O)N3CCCCCC3)n2)cc1`: the cytotoxicity at 10 µM is -23%.

As to `Cc1ccc(NC(=O)Cn2ncc(SCC(N)=O)c(Cl)c2=O)c(F)c1`, the cytotoxicity at 10 µM is -7.21%. `Cc1nccn1CC1CCN(C(=O)Cc2ccccc2)CC1`: the cytotoxicity at 10 µM was -17%. Under `O=C(Nc1nc2c(s1)CN(S(=O)(=O)C1CC1)CC2)Nc1ccccc1F` stands -1.34%. Under `O=C(NCCn1ccc(-c2ccncc2)n1)c1ccc2c(c1)OCO2` stands 6.03%.

Take `Cc1cccc(CN2CCc3[nH]nc(C(=O)N4CCOCC4)c3C2)n1`: the cytotoxicity at 10 µM is 6.31%.

On to `O=C(O)c1nnn(-c2cccc(C(F)(F)F)c2)c1-c1ccncc1`, for which the cytotoxicity at 10 µM worked out at 4.76%.

On to `c1ccc(N2CCC(c3ccncc3)CC2)cc1`, for which the cytotoxicity at 10 µM worked out at 8.45%. As to `CN1CCCC(c2cccc(-c3cccc(Cl)c3)n2)C1` (stereo unspecified), the cytotoxicity at 10 µM was -9.58%.

Consider `CC(C)(C)n1nnnc1CN(CCc1ccccc1)Cc1ccccc1`, for which the cytotoxicity at 10 µM stood at 4.91%. As to `Cc1c[nH]nc1C1CCN(C(=O)C2CCCC2)C1` (stereo unspecified), the cytotoxicity at 10 µM came to 0.631%.

Consider `O=C(Cc1ccc2c(c1)CCCC2)N[C@@H]1CC[C@@H](n2ccnc2)[C@@H]1O`, for which the cytotoxicity at 10 µM is -5.69%.

For the molecule `CCCN1CCN(C(=O)c2cccnc2)CC1`, the cytotoxicity at 10 µM is -48.5%. Under `COc1ccc(CN(C(=O)C2CCCOC2)c2ccncc2)cc1` (stereo unspecified) stands 6.35%. On to `CC(C)c1cc(C(=O)N2CCc3ccccc3C2C(=O)O)n(C)n1` (stereo unspecified), for which the cytotoxicity at 10 µM worked out at 7.28%.

As to `CC(Cn1cncn1)NC(=O)NCC(C)(C)c1ccc(F)cc1` (stereo unspecified), the cytotoxicity at 10 µM stood at 13.6%. Under `O=C(NCCCC(=O)N1Cc2ccccc2C1)NCc1cccnc1` stands 11.9%; under `Cc1csc(C2(NC(=O)NCCN3CCOCC3)CCCC2)n1`, -3.55%. Turning to `Cn1cccc1C(=O)NC1CCN(c2ccc(OC(F)(F)F)cc2)CC1`, the cytotoxicity at 10 µM was 4.87%. As to `Cc1c(NCc2ccccc2C#N)cccc1S(=O)(=O)NC1CC1`, the cytotoxicity at 10 µM is 30.4%. Regarding `O=C(CCn1ccc2ccccc21)N1CCN(Cc2cccnc2)CC1`, the cytotoxicity at 10 µM was 0.951%. Consider `CN(Cc1cccc(C#N)c1)c1ncc(C(N)=O)cc1Cl`, for which the cytotoxicity at 10 µM worked out at 1.33%. Then `CCc1ccc(C2COCCN2C(=O)Nc2ccc(C#N)cc2)o1` (stereo unspecified), with -0.0554%.

As to `O=C(NC1CCCCC1)C1CCCN(C(=O)Nc2ccccn2)C1` (stereo unspecified), the cytotoxicity at 10 µM was found to be 3.57%. `COc1ccc(-n2cnnc2SCC(=O)NC(C)C)cn1`: the cytotoxicity at 10 µM was 14%. Under `Cc1cnn(CCNCc2ccc(OCc3noc(C)n3)cc2)c1` stands 1.33%.

As for `CCOC(C)c1noc(CN2CCN(c3nnc(C)s3)CC2)n1` (stereo unspecified), the cytotoxicity at 10 µM was -11.1%. Take `CC(C)CC(Cc1cccc(Br)c1)C(=O)O` (stereo unspecified): the cytotoxicity at 10 µM was determined as 13.8%. Then `Cc1cc(N(C)CCOc2ccccc2F)nc(N)n1`, with 20.1%; and `COc1cccc(N2CCC(CNc3cc(C)nc4ncnn34)C2)c1` (stereo unspecified), with 59.7%; and `CCCN(CCc1ccccn1)C(=O)CCc1cnn(C)c1`, with -2.84%. For the molecule `CC(=O)N1CCN(C2CCc3ccccc32)CC1` (stereo unspecified), the cytotoxicity at 10 µM was -44.7%. Then `O=C(CN1CCC(Nc2ncccn2)CC1)Nc1ccccc1`, with -17.5%; and `Cc1ccc(CN(C)C(=O)c2cnsn2)cc1`, with -16.4%. In the case of `Cc1ccccc1C(=O)NC1CCN(Cc2ncc(C(C)(C)C)o2)CC1`, the cytotoxicity at 10 µM is -17.5%.

With `CSc1ccc(C(CN)N2CCc3sccc3C2)cc1` (stereo unspecified), the cytotoxicity at 10 µM is -5.93%.

On to `COc1cc(N2C[C@@H]3COC[C@@H](Cc4nc(C)no4)[C@@H]3C2)ncn1`, for which the cytotoxicity at 10 µM is -105%. For `O=C(c1cscn1)N1C[C@H]2CCC[C@@]2(COCc2ccccn2)C1`, the cytotoxicity at 10 µM is -103%.

For `O=C(c1ccoc1)N1CCc2c(COCC3CC3)cncc2C1`, the cytotoxicity at 10 µM was -76.9%.

On to `COCCC(=O)N1CC[C@H]2O[C@@H](C)C[C@H]2C1`, for which the cytotoxicity at 10 µM was -72.4%. Turning to `Cc1nc(NCC2CC2)nc2c1COCC21CCN(S(=O)(=O)C2CC2)C1` (stereo unspecified), the cytotoxicity at 10 µM is -84.8%.

With `COCC1CN(C(=O)Cc2cccs2)Cc2c1cnn2C` (stereo unspecified), the cytotoxicity at 10 µM is -65.6%.

As to `O=C(NC1CCC1)C1=NOC2(CCN(Cc3ccc(F)cc3)C2)C1` (stereo unspecified), the cytotoxicity at 10 µM was -67.7%.

With `CCO[C@@H]1CO[C@@]2(CCCN(S(=O)(=O)c3ccccc3)C2)C1`, the cytotoxicity at 10 µM was -77.2%. Under `CSc1ncccc1C(=O)N1CCCC1c1ccc(C(=O)N(C)C)s1` (stereo unspecified) stands 6.45%; under `Cn1nnnc1SCCNC1CCN(c2ccc3c(c2)OCO3)CC1`, 3.07%; under `CCc1cc(CN2CCCCC2c2ccc(F)cc2)on1` (stereo unspecified), -2.45%.

Take `FC(F)(F)CCc1ccnc(N2CCN(CCc3ccncc3)CC2)n1`: the cytotoxicity at 10 µM was -5.86%. Then `CC(C)N(C)S(=O)(=O)c1ccc2c(c1)CCN(C(=O)c1cscn1)C2`, with 8.48%; and `CC(C)c1nc(CN(C)C(=O)c2ccc(CN3CCCCC3)cc2)cs1`, with -6.1%; and `CCCN1CCN(S(=O)(=O)c2ccccc2OC)[C@H]2CS(=O)(=O)C[C@H]21`, with -3.56%. Then `C=C(C)COc1cccc(C(=O)N2CCC(O)(c3ccccc3)CC2)c1`, with -44.9%; and `CCCn1nc(C)c(CN2CC3(CCOC3)CCC2=O)c1C` (stereo unspecified), with 4.28%. Then `CN1CCC(Cc2nc(-c3ccnn3C)n(Cc3ccccc3)n2)CC1`, with 44.1%. Turning to `CC(C)c1nccn1C(C)C(=O)N1CCN(c2ccccc2Cl)CC1` (stereo unspecified), the cytotoxicity at 10 µM was 3.54%. As to `CN1CCC(N(C)CCC(=O)N2CCC(Cc3ccc(F)cc3)CC2)C1` (stereo unspecified), the cytotoxicity at 10 µM was -1.9%.

In the case of `Cc1nc2c(c(NCc3ccccc3)n1)CCN(C(=O)NC(C)C)CC2`, the cytotoxicity at 10 µM came out at 28.7%. Under `CC(C)c1ocnc1C(=O)NC(c1nnc2n1CCNCC2)C(C)C` (stereo unspecified) stands -9.72%. On to `COc1cccc(CCC2CCCN(Cc3ncc[nH]3)C2)c1` (stereo unspecified), for which the cytotoxicity at 10 µM was found to be 1.13%.

Consider `COc1ccc(-n2cnnc2CC2CCNCC2)cc1`, for which the cytotoxicity at 10 µM is -5.53%. Then `CCc1csc(CNc2nc3c(s2)c(C)nn3C)n1`, with -35.5%. In the case of `O=C(NC1CC1)C1CN(c2nc3ccccc3s2)CCN1` (stereo unspecified), the cytotoxicity at 10 µM was -49.4%.

For `CCC(=O)Nc1cccc(OCC(=O)N(C)Cc2nccn2CC)c1`, the cytotoxicity at 10 µM was determined as 3.96%. Under `C1Cc2nc(CCNc3nc(C4CC4)nc4c3CCNCC4)sc2C1` stands -10.4%; under `COc1ccc(OCc2cc(C(=O)N3CCN[C@H](C)C3)n[nH]2)c(Cl)c1`, -11.7%. With `COc1ccc(N(c2ccccc2)c2ccc(C(=O)O)s2)cc1`, the cytotoxicity at 10 µM was -1.5%. On to `Cc1cc(Br)c(O)c(-c2nc(N3CCCCC3)sc2C)c1`, for which the cytotoxicity at 10 µM was -7.13%.

On to `CC(=O)N1C[C@@H](c2ccsc2)[C@@H]2CN(Cc3cccc(Cl)c3)CC[C@@H]21`, for which the cytotoxicity at 10 µM turned out to be 13.1%. Under `CCOCCCn1c(NC(=O)c2cc(C)on2)nc2ccccc21` stands -31.3%. For the molecule `Cc1nn(C)c(N(C)C)c1CNCCC(=O)NC1CCCC1`, the cytotoxicity at 10 µM was -3.37%.

As for `CCCc1noc(CCCC(=O)N2CCCC2c2cnn(C)c2)n1` (stereo unspecified), the cytotoxicity at 10 µM came out at 6.32%. Then `Cc1cn2c(n1)CCC(NC(=O)c1[nH]nc(C)c1Br)C2` (stereo unspecified), with -17.6%. Under `CCN(Cc1nc2c(cnn2C)c(=O)[nH]1)c1cc(C)cc(C)c1` stands -5.83%; under `COCCc1noc(CN2CCCC2Cn2nc(C)nc2C)n1` (stereo unspecified), -1.39%; under `CC(C)C(=O)NC1CCCN(C(=O)c2ccc(O)c(Cl)c2)C1` (stereo unspecified), -6.04%.

`c1cnnc(N2CCCC2CNc2ncnc3ccccc23)c1` (stereo unspecified): the cytotoxicity at 10 µM was determined as 2.33%. For the molecule `CC1(C)CC(N(Cc2cccnc2)Cc2cccnc2)CC(C)(C)N1`, the cytotoxicity at 10 µM stood at 1.3%.

As for `CO[C@@H]1CO[C@@]2(CCCN(Cc3nc(C)cs3)C2)C1`, the cytotoxicity at 10 µM was -138%. Turning to `CN1CCN(C(=O)Cc2ccsc2)Cc2cccnc21`, the cytotoxicity at 10 µM is -1.16%. Then `Cn1nc(C2CCCN(Cc3ccccc3)C2)c2nccnc21` (stereo unspecified), with -9.05%; and `CC[C@@H]1N(CC2CC2)CCC[C@]12CCC(=O)N2`, with 15.4%; and `N#Cc1ccc(N2CCCC3(CCN(c4cncnc4)C3=O)C2)nc1` (stereo unspecified), with -97.6%. As for `COc1ccc(CN2C[C@@H]3CN(Cc4cccnc4)CCO[C@@H]3C2)cc1`, the cytotoxicity at 10 µM was 10.3%. `Cc1occc1C(=O)N1C[C@@H]2OCCN(CCN3CCCC3)[C@@H]2C1`: the cytotoxicity at 10 µM is -76.1%.

For the molecule `c1cncc(OC[C@@H]2CCC[C@@]23CN(Cc2nccs2)CCO3)c1`, the cytotoxicity at 10 µM was -63.3%.

As for `Cn1ncc2c1CN(C(=O)Cc1ccccn1)CC2COCC1CC1` (stereo unspecified), the cytotoxicity at 10 µM is -73.6%. Regarding `CN(C)c1nccc(N2CCO[C@H]3CN(Cc4ccsc4)C[C@H]32)n1`, the cytotoxicity at 10 µM came out at 8.93%. Then `Cc1ccc(CN2Cc3nccn3CC(CN(C)C)C2)s1` (stereo unspecified), with -82.4%. As for `Cc1occc1C(=O)N1CCC2(CCN(Cc3ccccn3)C2=O)C1` (stereo unspecified), the cytotoxicity at 10 µM was -152%. Then `CC(C)COC1CC2(CCN(C(=O)Cc3ccccn3)CC2)C1`, with -113%; and `CCC1=NN2C(=N)C(=Cc3cccn3-c3ccc(Br)cc3)C(=O)N=C2S1`, with -7.83%. Turning to `Cc1nnc(CN2C[C@@H]3CC[C@H]2CN(C2Cc4ccccc4C2)C3)o1`, the cytotoxicity at 10 µM was -1.06%. Under `CN(C)C(=O)[C@H]1C[C@H]2CN(CCc3ccccc3)C[C@@H]1O2` stands -94.2%.

For the origin of these results see ChEMBL document CHEMBL4513216, “Probing the Open Global Health Chemical Diversity Library for Multistage-Active Starting Points for Next-Generation Antimalarials” (ACS Infect Dis, 2020).
